From ChEMBL document CHEMBL1149899 (J Med Chem, 2008)
Converted amounts (≈) assume the structure as drawn.

Legend:
[1] = Inhibition of ATPase activity of yeast Hsp90; parameters: species or system Saccharomyces cerevisiae
[2] = Antitumor activity against human BXF 1218L cells; format: functional, cell-based
Outline: (§1)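 Panel of 38 human solid-tumour cell lines, each tested in a monolayer proliferation assay. Growth inhibition was expressed as IC50 and IC70 values. Testing was run at Oncotest.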

[3] = Antitumor activity against human BXF T24 cells; format: functional, cell-based; settings: T-24; outline: as §1
[4] = Antitumor activity against human CNXF 498NL cells; format: functional, cell-based; outline: as §1
SF-268 = assay: Antitumor activity against human CNXF SF268 cells; format: functional, cell-based; outline: as §1
[5] = Antitumor activity against human CXF HCT116 cells; format: functional, cell-based; settings: HCT-116; outline: as §1
[6] = Antitumor activity against human CXF HT29 cells; format: functional, cell-based; settings: HT-29; outline: as §1
SW-620 = assay: Antitumor activity against human CXF SW620 cells; format: functional, cell-based; outline: as §1
[7] = Antitumor activity against human GXF 251L cells; format: functional, cell-based; outline: as §1
[8] = Antitumor activity against human HNXF 536L cells; format: functional, cell-based; outline: as §1
[9] = Antitumor activity against human OVXF 1619L cells; format: functional, cell-based; outline: as §1
[10] = Antitumor activity against human LXF 1121L cells; format: functional, cell-based; outline: as §1
[11] = Antitumor activity against human LXF 289L cells; format: functional, cell-based; outline: as §1
[12] = Antitumor activity against human LXF 526L cells; format: functional, cell-based; outline: as §1
[13] = Antitumor activity against human LXF 529L cells; format: functional, cell-based; outline: as §1
[14] = Antitumor activity against human LXF 629L cells; format: functional, cell-based; outline: as §1
[15] = Antitumor activity against human LXF H640 cells; format: functional, cell-based; outline: as §1
[16] = Antitumor activity against human MAXF 401NL cells; format: functional, cell-based; outline: as §1
MCF7 = assay: Antitumor activity against human MAXF MCF7 cells; format: functional, cell-based; outline: as §1
[17] = Antitumor activity against human MEXF 276L cells; format: functional, cell-based; settings: MEXF276L; outline: as §1
[18] = Antitumor activity against human MEXF 394NL cells; format: functional, cell-based; outline: as §1
[19] = Antitumor activity against human MEXF 462NL cells; format: functional, cell-based; outline: as §1
[20] = Antitumor activity against human MEXF 514L cells; format: functional, cell-based; outline: as §1
[21] = Antitumor activity against human MEXF 520L cells; format: functional, cell-based; outline: as §1
[22] = Antitumor activity against human OVXF 899L cells; format: functional, cell-based; outline: as §1
OVCAR-3 = assay: Antitumor activity against human OVCAR-3 cells; format: functional, cell-based; outline: as §1
[23] = Antitumor activity against human PAXF 165L cells; format: functional, cell-based; outline: as §1
[24] = Antitumor activity against human PAXF PANC1 cells; format: functional, cell-based; settings: PANC-1; outline: as §1
CWR22R = assay: Antitumor activity against human PRXF 22RV1 cells; format: functional, cell-based; outline: as §1
DU-145 [25] = assay: Antitumor activity against human PRXF DU145 cells; format: functional, cell-based; outline: as §1
[26] = Antitumor activity against human PRXF LNCAP cells; format: functional, cell-based; outline: as §1
[27] = Antitumor activity against human PXF 1752L cells; format: functional, cell-based; outline: as §1
[28] = Antitumor activity against human RXF 1781L cells; format: functional, cell-based; outline: as §1
[29] = Antitumor activity against human RXF 393NL cells; format: functional, cell-based; outline: as §1
[30] = Antitumor activity against human RXF 486L cells; format: functional, cell-based; outline: as §1
[31] = Antitumor activity against human RXF 944L cells; format: functional, cell-based; outline: as §1
UO-31 = assay: Antitumor activity against human RXF UO31 cells; format: functional, cell-based; outline: as §1
[32] = Antitumor activity against human […] 1138L cells; format: functional, cell-based; outline: as §1
DU-145 [33] = assay: Degradation of ErbB2 in human DU145 cell lysate by Western blot; format: functional, cell-based
Outline: (§2)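 DU145 prostate cancer cells were exposed to 1 or 10 µM, with time points including 48 and 96 h. Cell lysates were probed by Western blot for ErbB2, cRaf1, Hsp90 and Hsp70.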

DU-145 [34] = assay: Degradation of cRaf1 in human DU145 cell lysate by Western blot; format: functional, cell-based; outline: as §2
DU-145 [35] = assay: Antitumor activity against human DU145 tumor xenografted mouse at 10 mg/kg, ip measured on day 31; format: functional; settings: route intraperitoneal
DU-145 [36] = assay: Antitumor activity against human DU145 tumor xenografted mouse assessed delay for tumor doubling time at 10 mg/kg, ip; format: functional; settings: route intraperitoneal
DU-145 [37] = assay: Antitumor activity against human DU145 tumor xenografted mouse assessed delay for tumor quadrupling time at 10 mg/kg, ip; format: functional; settings: route intraperitoneal
Mus musculus = assay: Toxicity in human DU145 cells xenografted mouse assessed as loss of body weight at 10 mg/kg, ip on day 3; format: organism-based, DU-145; parameters: dose 10 mg/kg, route intraperitoneal; settings: in vivo
[38] = Antitumor activity against human PRXF PC3M cells; format: functional, cell-based; settings: PC-3M; outline: as §1

SMILES: CO[C@H]1[C@@H](OC)C[C@H](C)[C@@H](OC)C2=CC(=O)C=C(NC(=O)/C(C)=C/C=C\[C@H](C)[C@@H](OC(N)=O)/C(C)=C/[C@@H]1C)C2=O [MACBECIN]
- IC50 [1]: 2000 nM
- IC50 [2]: < 0.01 µg/mL
- IC70 [2]: < 0.01 µg/mL
- IC90 [2]: 37.3 µg/mL (≈ 66.7 µM)
- IC50 [3]: 1.6 µg/mL (≈ 2.87 µM)
- IC70 [3]: 4.56 µg/mL (≈ 8.16 µM)
- IC90 [3]: 35.9 µg/mL (≈ 64.3 µM)
- IC50 [4]: < 0.01 µg/mL
- IC70 [4]: 0.857 µg/mL (≈ 1.53 µM)
- IC90 [4]: 27.8 µg/mL (≈ 49.8 µM)
- IC50 (SF-268): 0.527 µg/mL (≈ 0.943 µM)
- IC70 (SF-268): 1.97 µg/mL (≈ 3.52 µM)
- IC90 (SF-268): 7.63 µg/mL (≈ 13.7 µM)
- IC50 [5]: 0.923 µg/mL (≈ 1.65 µM)
- IC70 [5]: 6.06 µg/mL (≈ 10.8 µM)
- IC90 [5]: 51.8 µg/mL (≈ 92.7 µM)
- IC50 [6]: < 0.01 µg/mL
- IC70 [6]: 0.292 µg/mL (≈ 0.523 µM)
- IC90 [6]: 7.2 µg/mL (≈ 12.9 µM)
- IC50 (SW-620): < 0.01 µg/mL
- IC70 (SW-620): < 0.01 µg/mL
- IC90 (SW-620): 7.36 µg/mL (≈ 13.2 µM)
- IC50 [7]: 3.73 µg/mL (≈ 6.67 µM)
- IC70 [7]: 25.1 µg/mL (≈ 45 µM)
- IC90 [7]: 93.6 µg/mL (≈ 168 µM)
- IC50 [8]: 1.61 µg/mL (≈ 2.89 µM)
- IC70 [8]: 4.22 µg/mL (≈ 7.55 µM)
- IC90 [8]: 11 µg/mL (≈ 19.7 µM)
- IC50 [9]: 1.56 µg/mL (≈ 2.79 µM)
- IC70 [9]: 9.15 µg/mL (≈ 16.4 µM)
- IC90 [9]: > 100 µg/mL
- IC50 [10]: 0.048 µg/mL (≈ 0.0859 µM)
- IC70 [10]: 1 µg/mL (≈ 1.79 µM)
- IC90 [10]: 60 µg/mL (≈ 107 µM)
- IC50 [11]: 27.7 µg/mL (≈ 49.6 µM)
- IC70 [11]: 59 µg/mL (≈ 106 µM)
- IC90 [11]: 125 µg/mL (≈ 224 µM)
- IC50 [12]: 6.45 µg/mL (≈ 11.5 µM)
- IC70 [12]: 41.2 µg/mL (≈ 73.8 µM)
- IC90 [12]: 242 µg/mL (≈ 434 µM)
- IC50 [13]: 8.19 µg/mL (≈ 14.7 µM)
- IC70 [13]: 25.6 µg/mL (≈ 45.9 µM)
- IC90 [13]: 73 µg/mL (≈ 131 µM)
- IC50 [14]: 0.005 µg/mL (≈ 0.00895 µM)
- IC70 [14]: 30.6 µg/mL (≈ 54.8 µM)
- IC90 [14]: 114 µg/mL (≈ 204 µM)
- IC50 [15]: 2.11 µg/mL (≈ 3.78 µM)
- IC70 [15]: 7.33 µg/mL (≈ 13.1 µM)
- IC90 [15]: 61.6 µg/mL (≈ 110 µM)
- IC50 [16]: < 0.01 µg/mL
- IC70 [16]: < 0.01 µg/mL
- IC90 [16]: < 100 µg/mL
- IC50 (MCF7): 0.158 µg/mL (≈ 0.283 µM)
- IC70 (MCF7): 3.32 µg/mL (≈ 5.95 µM)
- IC90 (MCF7): 79.4 µg/mL (≈ 142 µM)
- IC50 [17]: 13.9 µg/mL (≈ 24.9 µM)
- IC70 [17]: 51.8 µg/mL (≈ 92.7 µM)
- IC90 [17]: 193 µg/mL (≈ 346 µM)
- IC50 [18]: < 0.01 µg/mL
- IC70 [18]: < 0.01 µg/mL
- IC90 [18]: 31.6 µg/mL (≈ 56.6 µM)
- IC50 [19]: 0.456 µg/mL (≈ 0.816 µM)
- IC70 [19]: 1.97 µg/mL (≈ 3.52 µM)
- IC90 [19]: 41.2 µg/mL (≈ 73.8 µM)
- IC50 [20]: 7.8 µg/mL (≈ 14 µM)
- IC70 [20]: 25.7 µg/mL (≈ 46 µM)
- IC90 [20]: 83.8 µg/mL (≈ 150 µM)
- IC50 [21]: 9.34 µg/mL (≈ 16.7 µM)
- IC70 [21]: 26.4 µg/mL (≈ 47.3 µM)
- IC90 [21]: 73.6 µg/mL (≈ 132 µM)
- IC50 [22]: 16.2 µg/mL (≈ 29 µM)
- IC70 [22]: 47.2 µg/mL (≈ 84.6 µM)
- IC90 [22]: 138 µg/mL (≈ 247 µM)
- IC50 (OVCAR-3): 1.24 µg/mL (≈ 2.22 µM)
- IC70 (OVCAR-3): 3.62 µg/mL (≈ 6.47 µM)
- IC90 (OVCAR-3): 10.6 µg/mL (≈ 18.9 µM)
- IC50 [23]: 4.16 µg/mL (≈ 7.44 µM)
- IC70 [23]: 19.3 µg/mL (≈ 34.6 µM)
- IC90 [23]: > 100 µg/mL
- IC50 [24]: 0.577 µg/mL (≈ 1.03 µM)
- IC70 [24]: 3.59 µg/mL (≈ 6.43 µM)
- IC90 [24]: 139 µg/mL (≈ 249 µM)
- IC50 (CWR22R): 0.189 µg/mL (≈ 0.338 µM)
- IC70 (CWR22R): 1.86 µg/mL (≈ 3.33 µM)
- IC90 (CWR22R): 31.6 µg/mL (≈ 56.6 µM)
- IC50 (DU-145 [25]): < 0.01 µg/mL
- IC70 (DU-145 [25]): < 0.01 µg/mL
- IC90 (DU-145 [25]): 2.37 µg/mL (≈ 4.24 µM)
- IC50 [26]: 0.008 µg/mL (≈ 0.0143 µM)
- IC70 [26]: 14.2 µg/mL (≈ 25.5 µM)
- IC90 [26]: > 100 µg/mL
- IC50 [27]: 16.6 µg/mL (≈ 29.7 µM)
- IC70 [27]: 41.7 µg/mL (≈ 74.6 µM)
- IC90 [27]: 105 µg/mL (≈ 187 µM)
- IC50 [28]: 4.33 µg/mL (≈ 7.75 µM)
- IC70 [28]: 25.9 µg/mL (≈ 46.4 µM)
- IC90 [28]: 127 µg/mL (≈ 227 µM)
- IC50 [29]: 0.297 µg/mL (≈ 0.532 µM)
- IC70 [29]: 5.18 µg/mL (≈ 9.27 µM)
- IC90 [29]: 57.8 µg/mL (≈ 103 µM)
- IC50 [30]: 6.72 µg/mL (≈ 12 µM)
- IC70 [30]: 20.5 µg/mL (≈ 36.8 µM)
- IC90 [30]: 86.6 µg/mL (≈ 155 µM)
- IC90 [31]: 10 µg/mL (≈ 17.9 µM)
- IC50 (UO-31): 2.4 µg/mL (≈ 4.3 µM)
- IC70 (UO-31): 4.99 µg/mL (≈ 8.94 µM)
- IC90 (UO-31): 100 µg/mL (≈ 179 µM)
- IC50 [32]: 3.35 µg/mL (≈ 5.99 µM)
- IC70 [32]: 11.1 µg/mL (≈ 19.9 µM)
- IC90 [32]: 90.1 µg/mL (≈ 161 µM)
- Activity (DU-145 [33]): Dose-dependent effect
- Activity (DU-145 [34]): Dose-dependent effect
- T/C (DU-145 [35]): 32.2%
- Time (DU-145 [36]): 2.3 days
- Time (DU-145 [37]): 20.4 days
- Activity (Mus musculus): 5.3%
- IC50 [38]: 0.009 µg/mL (≈ 0.0161 µM)
- IC70 [38]: 1.41 µg/mL (≈ 2.53 µM)
- IC90 [38]: 19.9 µg/mL (≈ 35.7 µM)
